Data: ChEMBL document CHEMBL2169880, “Synthesis of C-Pseudonucleosides Bearing Thiazolidin-4-one as a Novel Potential Immunostimulating Agent” (2011)
Calls of active or inactive are those of the source. No cut-off for these calls is given here.

Assays:
[1] = (§1) Immunostimulating activity in BALb/c mouse splenocytes assessed as increase in concanavalin A-induced cell proliferation at 5 uM after 72 hrs by MTT assay; format: functional, Splenocyte
Summary of the method: (§2)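 Mouse splenocytes co-treated with concanavalin A and compound at 5, 10, 25, 50 or 100 μM. Incubated 72 h at 37 °C under 5% CO₂, then proliferation read by MTT. Result expressed as % increase relative to Con A alone. Means ± SEM of at least three independent experiments.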

[2] = Immunostimulating activity in BALb/c mouse splenocytes assessed as increase in concanavalin A-induced cell proliferation at 100 uM after 72 hrs by MTT assay; format: functional, Splenocyte; summary of the method: as §2
[3] = Immunostimulating activity in BALb/c mouse splenocytes assessed as increase in concanavalin A-induced cell proliferation at 50 uM after 72 hrs by MTT assay; format: functional, Splenocyte; summary of the method: as §2
[4] = Immunostimulating activity in BALb/c mouse splenocytes assessed as increase in concanavalin A-induced cell proliferation at 25 uM after 72 hrs by MTT assay; format: functional, Splenocyte; summary of the method: as §2
[5] = Immunostimulating activity in BALb/c mouse splenocytes assessed as increase in concanavalin A-induced cell proliferation at 10 uM after 72 hrs by MTT assay; format: functional, Splenocyte; summary of the method: as §2
[6] = system: B; test: Immunostimulating activity in BALb/c mouse CD19+ B cells at 10 uM after 72 hrs by MTT assay; format: functional, cell-based
[7] = system: T-cell; test: Immunostimulating activity in BALb/c mouse CD8+ T cells at 10 uM after 72 hrs by MTT assay; format: functional, cell-based
[8] = system: T-cell; test: Immunostimulating activity in BALb/c mouse CD4+ T cells at 10 uM after 72 hrs by […]; format: functional, cell-based
Summary of the method: (§3)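 CD3+, CD4+ and CD8+ T cells and CD19+ B cells from splenocyte cultures quantified by flow cytometry. Compound at 5, 10 or 50 μM, compared with Con A-treated cells. Means ± SEM of at least three independent experiments.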

[9] = system: T-cell; test: Immunostimulating activity in BALb/c mouse CD3+ T cells at 10 uM after 72 hrs by MTT assay; format: functional, cell-based
[10] = system: Splenocyte; test: Immunostimulating activity in concanavalin A-stimulated BALb/c mouse splenocytes assessed as increase in IL2 secretion at 10 uM after 72 hrs by ELISA; format: functional
Summary of the method: (§4)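 IL-4, IL-2 and IFN-γ measured by mouse ELISA in supernatants of total splenocyte cultures. Cultures contained concanavalin A (printed as 20 μM) plus compound at 5, 10 or 50 μM. Compared with Con A alone. Means ± SEM of at least three independent experiments.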

[11] = system: Splenocyte; test: Immunostimulating activity in concanavalin A-stimulated BALb/c mouse splenocytes assessed as increase in IFNgamma secretion at 10 uM after 72 hrs by ELISA; format: functional; summary of the method: as §4
[12] = system: Splenocyte; test: Immunostimulating activity in concanavalin A-stimulated BALb/c mouse splenocytes assessed as increase in IL4 secretion at 10 uM after 72 hrs by ELISA; format: functional; summary of the method: as §4
[13] = system: Splenocyte; test: Immunostimulating activity in BALb/c mouse splenocytes assessed as cell proliferation at 5 to 100 uM after 72 hrs by MTT assay; format: functional, cell-based
Summary of the method: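 Mouse splenocytes exposed to compound without concanavalin A. Proliferation measured by MTT after 72 h at 37 °C, 5% CO₂.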

[14] = Immunostimulating activity in BALb/c mouse splenocytes assessed as increase in LPS-induced cell proliferation at 5 uM after 72 hrs by MTT assay; format: functional, Splenocyte
Summary of the method: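 Splenocyte proliferation induced by LPS, with compound added at 5 μM. Reported as % increase over LPS-treated cells. Means ± SEM of at least three independent experiments.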

[15] = system: B; test: Immunostimulating activity in BALb/c mouse CD19+ B cells at 5 uM after 72 hrs […]; format: functional, cell-based; summary of the method: as §3
[16] = system: T-cell; test: Immunostimulating activity in BALb/c mouse CD8+ T cells at 5 uM after 72 hrs […]; format: functional, cell-based; summary of the method: as §3
[17] = system: T-cell; test: Immunostimulating activity in BALb/c mouse CD4+ T cells at 5 uM after 72 hrs by MTT assay; format: functional, cell-based
[18] = system: T-cell; test: Immunostimulating activity in BALb/c mouse CD3+ T cells at 5 uM after 72 hrs by […]; format: functional, cell-based; summary of the method: as §3
[19] = system: Splenocyte; test: Immunostimulating activity in concanavalin A-stimulated BALb/c mouse splenocytes assessed as increase in IL2 secretion at 5 uM after 72 hrs by ELISA; format: functional; summary of the method: as §4
[20] = system: Splenocyte; test: as §1; format: functional; summary of the method: as §2
[21] = system: Splenocyte; test: Immunostimulating activity in concanavalin A-stimulated BALb/c mouse splenocytes assessed as increase in IFNgamma secretion at 5 uM after 72 hrs by ELISA; format: functional, cell-based; summary of the method: as §4
[22] = system: Splenocyte; test: Immunostimulating activity in concanavalin A-stimulated BALb/c mouse splenocytes assessed as increase in IL4 secretion at 5 uM after 72 hrs by ELISA; format: functional; summary of the method: as §4
[23] = system: B; test: Immunostimulating activity in BALb/c mouse CD19+ B cells at 50 uM after 72 hrs by MTT assay; format: functional, cell-based
[24] = system: T-cell; test: Immunostimulating activity in BALb/c mouse CD8+ T cells at 50 uM after 72 hrs by […]; format: functional, cell-based; summary of the method: as §3
[25] = system: T-cell; test: Immunostimulating activity in BALb/c mouse CD4+ T cells at 50 uM after 72 hrs by MTT assay; format: functional, cell-based
[26] = system: T-cell; test: Immunostimulating activity in BALb/c mouse CD3+ T cells at 50 uM after 72 hrs by […]; format: functional, cell-based; summary of the method: as §3
[27] = system: Splenocyte; test: Immunostimulating activity in concanavalin A-stimulated BALb/c mouse splenocytes assessed as increase in IL2 secretion at 50 uM after 72 hrs by ELISA; format: functional; summary of the method: as §4
[28] = system: Splenocyte; test: Immunostimulating activity in concanavalin A-stimulated BALb/c mouse splenocytes assessed as increase in IFNgamma secretion at 50 uM after 72 hrs by ELISA; format: functional; summary of the method: as §4
[29] = system: Splenocyte; test: Immunostimulating activity in concanavalin A-stimulated BALb/c mouse splenocytes assessed as increase in IL4 secretion at 50 uM after 72 hrs by ELISA; format: functional; summary of the method: as §4

In the case of `CCCCCCCCN1C(=O)CS[C@H]1[C@H]1O[C@H](CO)[C@@H](O)[C@@H]1O`, the Activity [1] is reported as less than 50%, the Activity [2] is reported as less than 50% and the Activity [3] is reported as less than 50%. The Activity [4] was less than 50% and the Activity [5] was less than 50%.

In the case of `CCCCN1C(=O)CS[C@H]1[C@H]1O[C@H](CO)[C@@H](O)[C@@H]1O`, the Activity [1] is reported as less than 50%, the Activity [2] is reported as less than 50% and the Activity [3] is reported as less than 50%. It also gave an Activity [4] of less than 50% and an Activity [5] of less than 50%.

With `CN1C(=O)CS[C@H]1[C@H]1O[C@H](CO)[C@@H](O)[C@@H]1O` the Activity [6] was “inactive”, the Activity [7] was “inactive” and the Activity [8] was “Active”. For the same compound, the Activity [9] was “Active”, the Activity [10] was 78% and the Activity [1] was 28%. The Activity [11] was 21%, the Activity [12] was 43% and the Activity [13] was “inactive”. The Activity [2] was 245%, the Activity [3] was 35% and the Activity [4] was 138%. It also gave an Activity [5] of 290%.

With `O=C1CS[C@@H]([C@H]2O[C@H](CO)[C@@H](O)[C@@H]2O)N1c1ccccc1` the Activity [14] was 117%, the Activity [15] was “Active” and the Activity [16] was “inactive”. For the same compound, the Activity [17] was “Active”, the Activity [18] was “Active” and the Activity [19] was 99%. For the same compound, the Activity [20] was “Active”, the Activity [21] was “inactive” and the Activity [22] was 39%. The Activity [13] was “inactive”, the Activity [2] was less than 50% and the Activity [3] was less than 50%. For the same compound, the Activity [4] was less than 50% and the Activity [5] was less than 50%.

In the case of `CCCCN1C(=O)CS[C@@H]1[C@H]1O[C@H](CO)[C@@H](O)[C@@H]1O`, the Activity [1] is reported as less than 50%, the Activity [2] is reported as less than 50% and the Activity [3] is reported as less than 50%. The Activity [4] was less than 50% and the Activity [5] was less than 50%.

With `O=C1CS[C@H]([C@H]2O[C@H](CO)[C@@H](O)[C@@H]2O)N1c1ccccc1` the Activity [14] was 238%, the Activity [15] was “Active” and the Activity [16] was “inactive”. For the same compound, the Activity [17] was “Active”, the Activity [18] was “Active” and the Activity [19] was 138%. The Activity [1] was 166%, the Activity [21] was “inactive” and the Activity [22] was 41%. The Activity [13] was “inactive”, the Activity [3] was 171% and the Activity [4] was less than 50%. For the same compound, the Activity [5] was less than 50%.

With `CN1C(=O)CS[C@@H]1[C@H]1O[C@H](CO)[C@@H](O)[C@@H]1O` the Activity [23] was “inactive”, the Activity [24] was “inactive” and the Activity [25] was “Active”. For the same compound, the Activity [26] was “Active”, the Activity [27] was 37% and the Activity [1] was 111%. For the same compound, the Activity [28] was 30%, the Activity [29] was 42% and the Activity [13] was “inactive”. For the same compound, the Activity [2] was 230%, the Activity [3] was 327% and the Activity [4] was 91%. For the same compound, the Activity [5] was 98%.

Work on `CCCCCCCCCCCCCCCCCCN1C(=O)CS[C@@H]1[C@H]1O[C@H](CO)[C@@H](O)[C@@H]1O` yielded an Activity [1] of less than 50%, an Activity [2] of less than 50% and an Activity [3] of less than 50%. For the same compound, the Activity [4] was less than 50% and the Activity [5] was less than 50%.

In the case of `CCCCCCCCCCCCCCCCCCN1C(=O)CS[C@H]1[C@H]1O[C@H](CO)[C@@H](O)[C@@H]1O`, the Activity [1] is reported as less than 50%, the Activity [2] is reported as less than 50% and the Activity [3] is reported as less than 50%. It also gave an Activity [4] of less than 50% and an Activity [5] of less than 50%.

Work on `CCCCCCCCN1C(=O)CS[C@@H]1[C@H]1O[C@H](CO)[C@@H](O)[C@@H]1O` yielded an Activity [1] of less than 50%, an Activity [2] of less than 50% and an Activity [3] of less than 50%. For the same compound, the Activity [4] was less than 50% and the Activity [5] was less than 50%.
